Where “and” joins values, the source holds several entries; their conditions need not be identical. Equal values may be shown once.
Test system: HEK-293T
Assay: Multiplex assay against HEK293T;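 as to Population Tubulin-Different-Phenotype (%): share of the cells with healthy nuclei that show this phenotype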
Format: toxicity, cell-based
Settings: human
Procedure, shortened: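 On a CQ1 microscope at 37°C and 5% CO2, live cells were imaged after compound addition. They had been stained at seeding with Hoechst33342, BioTracker Green Microtubule Cytoskeleton Dye, MitoTracker Red and Annexin V Alexa Fluor 680. CellPathfinder machine-learning gating assigned cells to Hoechst high-intensity objects or normal cells, normal cells to healthy, pyknosed or fragmented nuclei, and pyknosed cells to mitotic or apoptotic. Tubulin, mitochondrial-mass and membrane-permeability phenotypes are per cents of healthy-nucleus cells.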

[1] = 12 h, 1 µM, compound concentration 1 uM, replicate 1
[2] = 12 h, 1 µM, compound concentration 1 uM, replicate 2
[3] = 12 h, 10 µM, compound concentration 10 uM, replicate 1
[4] = 12 h, 10 µM, compound concentration 10 uM, replicate 2
[5] = 24 h, 1 µM, compound concentration 1 uM, replicate 1
[6] = 24 h, 1 µM, compound concentration 1 uM, replicate 2
[7] = 24 h, 10 µM, compound concentration 10 uM, replicate 1
[8] = 24 h, 10 µM, compound concentration 10 uM, replicate 2
[9] = 48 h, 1 µM, compound concentration 1 uM, replicate 1
[10] = 48 h, 1 µM, compound concentration 1 uM, replicate 2
[11] = 48 h, 10 µM, compound concentration 10 uM, replicate 1
[12] = 48 h, 10 µM, compound concentration 10 uM, replicate 2

## O=C(Nc1ccc(-c2ccnc(Nc3ccc(N4CCOCC4)cc3)n2)cc1)[C@@H]1CCCN1
[1]
  Population Apoptotic (%): 46%
  Population Fragmented Nuclei (%): 9%
  Population Healthy Nuclei (%): 34%
  Population Hoechst High Intensity Objects (%): 11%
  Population Membrane Permeable-Phenotype (%): 2%
  Population Mitochondria Different-Phenotype (%): 77%
  Population Mitotic Cells (%): 53%
  Population Normal (%): 88%
  Population Pyknosed Nuclei (%): 56%
  Population Tubulin-Different-Phenotype (%): 50%
  Total Cell Count: 289
[2]
  Population Apoptotic (%): 13%
  Population Fragmented Nuclei (%): 2%
  Population Healthy Nuclei (%): 45%
  Population Hoechst High Intensity Objects (%): 4%
  Population Membrane Permeable-Phenotype (%): 12%
  Population Mitochondria Different-Phenotype (%): 19%
  Population Mitotic Cells (%): 86%
  Population Normal (%): 95%
  Population Pyknosed Nuclei (%): 51%
  Population Tubulin-Different-Phenotype (%): 30%
  Total Cell Count: 246
[3]
  Population Apoptotic (%): 54%
  Population Fragmented Nuclei (%): 16%
  Population Healthy Nuclei (%): 17%
  Population Hoechst High Intensity Objects (%): 18%
  Population Membrane Permeable-Phenotype (%): 0%
  Population Mitochondria Different-Phenotype (%): 96%
  Population Mitotic Cells (%): 45%
  Population Normal (%): 81%
  Population Pyknosed Nuclei (%): 65%
  Population Tubulin-Different-Phenotype (%): 100%
  Total Cell Count: 232
[4]
  Population Apoptotic (%): 27%
  Population Fragmented Nuclei (%): 12%
  Population Healthy Nuclei (%): 15%
  Population Hoechst High Intensity Objects (%): 4%
  Population Membrane Permeable-Phenotype (%): 12%
  Population Mitochondria Different-Phenotype (%): 62%
  Population Mitotic Cells (%): 72%
  Population Normal (%): 95%
  Population Pyknosed Nuclei (%): 72%
  Population Tubulin-Different-Phenotype (%): 91%
  Total Cell Count: 163
[5]
  Population Apoptotic (%): 51%
  Population Fragmented Nuclei (%): 10%
  Population Healthy Nuclei (%): 52%
  Population Hoechst High Intensity Objects (%): 12%
  Population Membrane Permeable-Phenotype (%): 1%
  Population Mitochondria Different-Phenotype (%): 75%
  Population Mitotic Cells (%): 48%
  Population Normal (%): 87%
  Population Pyknosed Nuclei (%): 36%
  Population Tubulin-Different-Phenotype (%): 51%
  Total Cell Count: 337
[6]
  Population Apoptotic (%): 17%
  Population Fragmented Nuclei (%): 3%
  Population Healthy Nuclei (%): 63%
  Population Hoechst High Intensity Objects (%): 3%
  Population Membrane Permeable-Phenotype (%): 6%
  Population Mitochondria Different-Phenotype (%): 21%
  Population Mitotic Cells (%): 82%
  Population Normal (%): 96%
  Population Pyknosed Nuclei (%): 32%
  Population Tubulin-Different-Phenotype (%): 46%
  Total Cell Count: 303
[7]
  Population Apoptotic (%): 57%
  Population Fragmented Nuclei (%): 18%
  Population Healthy Nuclei (%): 24%
  Population Hoechst High Intensity Objects (%): 12%
  Population Membrane Permeable-Phenotype (%): 1%
  Population Mitochondria Different-Phenotype (%): 98%
  Population Mitotic Cells (%): 42%
  Population Normal (%): 87%
  Population Pyknosed Nuclei (%): 56%
  Population Tubulin-Different-Phenotype (%): 98%
  Total Cell Count: 242
[8]
  Population Apoptotic (%): 32%
  Population Fragmented Nuclei (%): 7%
  Population Healthy Nuclei (%): 38%
  Population Hoechst High Intensity Objects (%): 4%
  Population Membrane Permeable-Phenotype (%): 7%
  Population Mitochondria Different-Phenotype (%): 56%
  Population Mitotic Cells (%): 67%
  Population Normal (%): 95%
  Population Pyknosed Nuclei (%): 53%
  Population Tubulin-Different-Phenotype (%): 88%
  Total Cell Count: 186
[9]
  Population Apoptotic (%): 48%
  Population Fragmented Nuclei (%): 10%
  Population Healthy Nuclei (%): 71%
  Population Hoechst High Intensity Objects (%): 7%
  Population Membrane Permeable-Phenotype (%): 3%
  Population Mitochondria Different-Phenotype (%): 31%
  Population Mitotic Cells (%): 51%
  Population Normal (%): 92%
  Population Pyknosed Nuclei (%): 17%
  Population Tubulin-Different-Phenotype (%): 33%
  Total Cell Count: 482
[10]
  Population Apoptotic (%): 10%
  Population Fragmented Nuclei (%): 4%
  Population Healthy Nuclei (%): 84%
  Population Hoechst High Intensity Objects (%): 3%
  Population Membrane Permeable-Phenotype (%): 4%
  Population Mitochondria Different-Phenotype (%): 6%
  Population Mitotic Cells (%): 90%
  Population Normal (%): 96%
  Population Pyknosed Nuclei (%): 10%
  Population Tubulin-Different-Phenotype (%): 25%
  Total Cell Count: 495
[11]
  Population Apoptotic (%): 49%
  Population Fragmented Nuclei (%): 22%
  Population Healthy Nuclei (%): 48%
  Population Hoechst High Intensity Objects (%): 8%
  Population Membrane Permeable-Phenotype (%): 4%
  Population Mitochondria Different-Phenotype (%): 84%
  Population Mitotic Cells (%): 50%
  Population Normal (%): 91%
  Population Pyknosed Nuclei (%): 29%
  Population Tubulin-Different-Phenotype (%): 95%
  Total Cell Count: 271
[12]
  Population Apoptotic (%): 36%
  Population Fragmented Nuclei (%): 10%
  Population Healthy Nuclei (%): 60%
  Population Hoechst High Intensity Objects (%): 5%
  Population Membrane Permeable-Phenotype (%): 10%
  Population Mitochondria Different-Phenotype (%): 38%
  Population Mitotic Cells (%): 63%
  Population Normal (%): 94%
  Population Tubulin-Different-Phenotype (%): 81%
  Total Cell Count: 246

## CN([C@@H](Cc1ccc(OS(=O)(=O)c2cccc3cnccc23)cc1)C(=O)N1CCN(c2ccccc2)CC1)S(=O)(=O)c1cccc2cnccc12
[1]
  Population Apoptotic (%): 32% and 22%
  Population Fragmented Nuclei (%): 26% and 15%
  Population Healthy Nuclei (%): 31% and 38%
  Population Hoechst High Intensity Objects (%): 18% and 15%
  Population Membrane Permeable-Phenotype (%): 34% and 31%
  Population Mitochondria Different-Phenotype (%): 22%
  Population Mitotic Cells (%): 67% and 77%
  Population Normal (%): 81% and 84%
  Population Pyknosed Nuclei (%): 42% and 46%
  Population Tubulin-Different-Phenotype (%): 77% and 86%
  Total Cell Count: 417 and 601
[2]
  Population Apoptotic (%): 15% and 13%
  Population Fragmented Nuclei (%): 2% and 3%
  Population Healthy Nuclei (%): 73%
  Population Hoechst High Intensity Objects (%): 3% and 2%
  Population Membrane Permeable-Phenotype (%): 28% and 27%
  Population Mitochondria Different-Phenotype (%): 34% and 43%
  Population Mitotic Cells (%): 84% and 86%
  Population Normal (%): 96% and 97%
  Population Pyknosed Nuclei (%): 23% and 22%
  Population Tubulin-Different-Phenotype (%): 97%
  Total Cell Count: 993 and 1067
[5]
  Population Apoptotic (%): 39% and 33%
  Population Fragmented Nuclei (%): 22% and 14%
  Population Healthy Nuclei (%): 46% and 51%
  Population Hoechst High Intensity Objects (%): 14% and 13%
  Population Membrane Permeable-Phenotype (%): 20%
  Population Mitochondria Different-Phenotype (%): 50% and 32%
  Population Mitotic Cells (%): 60% and 66%
  Population Normal (%): 85% and 86%
  Population Pyknosed Nuclei (%): 31% and 33%
  Population Tubulin-Different-Phenotype (%): 88% and 94%
  Total Cell Count: 402 and 587
[6]
  Population Apoptotic (%): 11%
  Population Fragmented Nuclei (%): 9% and 3%
  Population Healthy Nuclei (%): 75% and 68%
  Population Hoechst High Intensity Objects (%): 2% and 5%
  Population Membrane Permeable-Phenotype (%): 25% and 18%
  Population Mitochondria Different-Phenotype (%): 40% and 37%
  Population Mitotic Cells (%): 88%
  Population Normal (%): 97% and 94%
  Population Pyknosed Nuclei (%): 15% and 28%
  Population Tubulin-Different-Phenotype (%): 98% and 96%
  Total Cell Count: 1327 and 1023

## CN1CCN(C(=O)C(C)(C)c2ccc(C(=O)Nc3cn4cc(-c5ccncc5)ccc4n3)cc2)CC1 [T3-CLK]
[3]
  Population Hoechst High Intensity Objects (%): 16% and 14% and 10%
  Population Membrane Permeable-Phenotype (%): 6% and 17%
  Population Normal (%): 83% and 85% and 89%
  Population Pyknosed Nuclei (%): 24% and 27%
[4]
  Population Fragmented Nuclei (%): 4% and 3% and 6%
  Population Hoechst High Intensity Objects (%): 7% and 4%
  Population Membrane Permeable-Phenotype (%): 10% and 5%
  Population Mitotic Cells (%): 49% and 79% and 91%
  Population Normal (%): 92% and 95%
  Population Tubulin-Different-Phenotype (%): 89% and 85% and 39%
[7]
  Population Fragmented Nuclei (%): 15% and 17% and 6%
  Population Hoechst High Intensity Objects (%): 18% and 17% and 6%
  Population Membrane Permeable-Phenotype (%): 9% and 11% and 13%
  Population Normal (%): 81% and 82% and 93%
  Population Tubulin-Different-Phenotype (%): 100% and 76% and 34%
[8]
  Population Fragmented Nuclei (%): 4% and 7%
  Population Membrane Permeable-Phenotype (%): 14% and 16% and 8%
  Population Normal (%): 91% and 97% and 94%
  Population Tubulin-Different-Phenotype (%): 91% and 70% and 94%
[11]
  Population Apoptotic (%): 92%
  Population Fragmented Nuclei (%): 19%
  Population Healthy Nuclei (%): 10%
  Population Hoechst High Intensity Objects (%): 18%
  Population Membrane Permeable-Phenotype (%): 0%
  Population Mitochondria Different-Phenotype (%): 94%
  Population Mitotic Cells (%): 7%
  Population Normal (%): 81%
  Population Pyknosed Nuclei (%): 70%
  Population Tubulin-Different-Phenotype (%): 77%
  Total Cell Count: 216
[12]
  Population Apoptotic (%): 91%
  Population Fragmented Nuclei (%): 7%
  Population Healthy Nuclei (%): 17%
  Population Hoechst High Intensity Objects (%): 4%
  Population Membrane Permeable-Phenotype (%): 12%
  Population Mitochondria Different-Phenotype (%): 79%
  Population Mitotic Cells (%): 8%
  Population Normal (%): 95%
  Population Pyknosed Nuclei (%): 75%
  Population Tubulin-Different-Phenotype (%): 87%
  Total Cell Count: 142

Reference: ChEMBL document CHEMBL4689842, “EUbOPEN Chemogenomics Library wave 1” (2021)
